Source: ChEMBL document CHEMBL4011650, “3-Hydroxy-1H-quinazoline-2,4-dione as a New Scaffold To Develop Potent and Selective Inhibitors of the Tumor-Associated Carbonic Anhydrases IX and XII” (J Med Chem, 2017)
Calls of active or inactive are those of the source. The calls are words filed in the database; no cut-off is given here.

Experiments:
[1] = Antiproliferative activity against human HT-29 cells assessed as cell viability at 30 uM after 48 hrs under normoxic conditions by MTT assay relative to control; type: cell-based; settings: read-out: Activity
How it was run: (§1)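 HT-29 cells in high-glucose DMEM with 20% FBS were seeded at 1·10^4/well and treated 24 h later. Incubation was under normoxia (20% O2, air with 5% CO2) at 37 °C for 16, 48 or 72 h. Viability was read by MTT reduction (1 mg/ml, 30 min), with formazan in DMSO read at 550 nm, relative to untreated control set at 100%. Quadruplicates on at least three cell batches.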

[2] = target: Carbonic anhydrase 1 (Homo sapiens, UniProt P00915); test: Inhibition of recombinant human carbonic anhydrase 1 preincubated for 15 mins prior to testing by phenol red based stopped-flow CO2 hydration assay
Sequence of Carbonic anhydrase 1 (P00915 whole entry): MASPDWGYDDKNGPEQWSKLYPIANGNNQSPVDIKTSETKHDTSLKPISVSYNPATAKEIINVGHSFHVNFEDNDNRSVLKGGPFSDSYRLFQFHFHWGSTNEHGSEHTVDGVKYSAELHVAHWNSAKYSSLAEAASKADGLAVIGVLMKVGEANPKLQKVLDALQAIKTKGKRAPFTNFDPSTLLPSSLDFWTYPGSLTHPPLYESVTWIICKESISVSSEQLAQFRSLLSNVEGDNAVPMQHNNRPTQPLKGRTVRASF

[3] = Antiproliferative activity against human HT-29 cells assessed as cell viability at 100 uM after 48 hrs under normoxic conditions by MTT assay relative to control; type: cell-based; settings: read-out: Activity; how it was run: as §1
[4] = tested on: HT-29; test: Antiproliferative activity against human HT-29 cells assessed as cell viability at 300 uM after 48 hrs under hypoxic conditions by MTT assay relative to control; type: functional; settings: HT-29, 48 h, read-out: Activity
How it was run: (§2)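 HT-29 cells were grown in high-glucose DMEM with 20% FBS, seeded at 1·10^4/well and dosed 24 h later. Incubation was in a hypoxic chamber (0.1% O2, 5% CO2, balance N2) for 16, 48 or 72 h. Cells were washed, given MTT 1 mg/ml for 30 min at 37 °C, and formazan was dissolved in DMSO and read at 550 nm. Viability is % of untreated control, mean ± S.E.M.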

[5] = Antiproliferative activity against human HT-29 cells assessed as cell viability at 300 uM after 72 hrs under normoxic conditions by MTT assay relative to control; type: cell-based; settings: read-out: Activity; how it was run: as §1
[6] = tested on: HT-29; test: Antiproliferative activity against human HT-29 cells assessed as cell viability at 100 uM after 72 hrs under hypoxic conditions by MTT assay relative to control; type: functional; settings: HT-29, 72 h, read-out: Activity; how it was run: as §2
[7] = target: Carbonic anhydrase 2 (Homo sapiens, UniProt P00918); test: Inhibition of recombinant human carbonic anhydrase 2 preincubated for 15 mins prior to testing by phenol red based stopped-flow CO2 hydration assay
[8] = tested on: HT-29; test: Antiproliferative activity against human HT-29 cells assessed as cell viability at 300 uM after 72 hrs under hypoxic conditions by MTT assay relative to control; type: functional; settings: HT-29, 72 h, read-out: Activity; how it was run: as §2
[9] = target: Carbonic anhydrase 9 (Homo sapiens, UniProt Q16790)
[10] = tested on: HT-29; test: Antiproliferative activity against human HT-29 cells assessed as cell viability at 30 uM after 72 hrs under hypoxic conditions by MTT assay relative to control; type: functional; settings: HT-29, 72 h, read-out: Activity; how it was run: as §2
[11] = tested on: HT-29; test: Antiproliferative activity against human HT-29 cells assessed as cell viability at 30 uM after 48 hrs under hypoxic conditions by MTT assay relative to control; type: functional; settings: HT-29, 48 h, read-out: Activity; how it was run: as §2
[12] = tested on: HT-29; test: Antiproliferative activity against human HT-29 cells assessed as cell viability at 100 uM after 48 hrs under hypoxic conditions by MTT assay relative to control; type: functional; settings: HT-29, 48 h, read-out: Activity; how it was run: as §2
[13] = Antiproliferative activity against human HT-29 cells assessed as cell viability at 30 uM after 72 hrs under normoxic conditions by MTT assay relative to control; type: cell-based; settings: read-out: Activity; how it was run: as §1
[14] = Antiproliferative activity against human HT-29 cells assessed as cell viability at 300 uM after 48 hrs under normoxic conditions by MTT assay relative to control; type: cell-based; settings: read-out: Activity; how it was run: as §1
[15] = Antiproliferative activity against human HT-29 cells assessed as cell viability at 100 uM after 72 hrs under normoxic conditions by MTT assay relative to control; type: cell-based; settings: read-out: Activity; how it was run: as §1
[16] = tested on: HT-29; test: Antiproliferative activity against human HT-29 cells assessed as reduction in cell viability at 30 to 300 uM after 16 hrs under hypoxic conditions by MTT assay relative to control; type: functional, cell-based; how it was run: as §2
[17] = tested on: HT-29; test: Antiproliferative activity against human HT-29 cells assessed as reduction in cell viability at 30 to 300 uM after 16 hrs under normoxic conditions by MTT assay relative to control; type: cell-based; settings: ht-29, 16 h; how it was run: as §1

Compound	viability at 48 h, 30 µM [1]	Ki [2]	viability at 48 h, 100 µM [3]	viability at 300 µM [4]	viability at 72 h, 300 µM [5]	viability at 100 µM [6]	Ki [7]	viability at 300 µM [8]	Ki [9]	viability at 30 µM [10]	viability at 30 µM [11]	viability at 100 µM [12]	viability at 72 h, 30 µM [13]	viability at 48 h, 300 µM [14]	viability at 72 h, 100 µM [15]	Activity [16]	Activity [17]
O=c1[nH]c2ccc([N+](=O)[O-])cc2c(=O)n1O	101%	> 10 µM	95.5%	96.7%	94.3%	93.7%	> 10 µM	87.3%	0.0046 µM	94.7%	98.8%	99.5%	95.6%	95.1%	94.1%	–	–
O=c1[nH]c2cc(Cl)c(-n3cnnc3)cc2c(=O)n1O	–	> 10 µM	–	–	–	–	> 10 µM	–	0.0333 µM	–	–	–	–	–	–	–	–
O=C(O)c1ccccc1C(=O)Nc1ccc2[nH]c(=O)n(O)c(=O)c2c1	–	> 10 µM	–	–	–	–	> 10 µM	–	0.0625 µM	–	–	–	–	–	–	–	–
O=c1[nH]c2cc(Cl)ccc2c(=O)n1O	–	> 10 µM	–	–	–	–	> 10 µM	–	0.0697 µM	–	–	–	–	–	–	–	–
O=c1[nH]c2ccc(-n3cnnc3)cc2c(=O)n1O	–	> 10 µM	–	–	–	–	> 10 µM	–	0.0695 µM	–	–	–	–	–	–	–	–
O=c1[nH]c2ccc(Cl)cc2c(=O)n1O	–	> 10 µM	–	–	–	–	> 10 µM	–	0.0482 µM	–	–	–	–	–	–	–	–
O=c1[nH]c2cc(Cl)c(-n3cccc3)cc2c(=O)n1O	–	> 10 µM	–	–	–	–	> 10 µM	–	0.0083 µM	–	–	–	–	–	–	–	–
O=C(O)CCC(=O)Nc1ccc2[nH]c(=O)n(O)c(=O)c2c1	–	> 10 µM	–	–	–	–	> 10 µM	–	0.0648 µM	–	–	–	–	–	–	–	–
O=C(NCc1ccccc1)Nc1cc2c(=O)n(O)c(=O)[nH]c2cc1Cl	–	> 10 µM	–	–	–	–	> 10 µM	–	0.0069 µM	–	–	–	–	–	–	–	–
O=C(Nc1ccccc1)Nc1cc2c(=O)n(O)c(=O)[nH]c2cc1Cl	–	> 10 µM	–	–	–	–	> 10 µM	–	0.0428 µM	–	–	–	–	–	–	–	–
O=C(Nc1cc2c(=O)n(O)c(=O)[nH]c2cc1Cl)c1ccccc1	–	> 10 µM	–	–	–	–	> 10 µM	–	0.0588 µM	–	–	–	–	–	–	–	–
O=C(O)CCC(=O)Nc1cc2c(=O)n(O)c(=O)[nH]c2cc1Cl	–	> 10 µM	–	–	–	–	> 10 µM	–	0.007 µM	–	–	–	–	–	–	–	–
O=c1[nH]c2cc(C(F)(F)F)ccc2c(=O)n1O	–	> 10 µM	–	–	–	–	> 10 µM	–	0.0082 µM	–	–	–	–	–	–	–	–
Nc1ccc2[nH]c(=O)n(O)c(=O)c2c1	–	> 10 µM	–	–	–	–	> 10 µM	–	0.273 µM	–	–	–	–	–	–	–	–
O=C(Nc1ccccc1)Nc1ccc2[nH]c(=O)n(O)c(=O)c2c1	–	> 10 µM	–	–	–	–	> 10 µM	–	0.301 µM	–	–	–	–	–	–	–	–
O=c1[nH]c2cc(Cl)cc(Cl)c2c(=O)n1O	92.6%	> 10 µM	93.8%	104%	94.9%	87%	> 10 µM	78.9%	0.0077 µM	93%	101%	102%	94.2%	91%	95.9%	–	–
COn1c(=O)[nH]c2cc(Cl)ccc2c1=O	–	> 10 µM	–	–	–	–	> 10 µM	–	0.208 µM	–	–	–	–	–	–	–	–
Nc1cc2c(=O)n(O)c(=O)[nH]c2cc1Cl	–	> 10 µM	–	–	–	–	> 10 µM	–	0.0431 µM	–	–	–	–	–	–	–	–
O=c1[nH]c2ccccc2c(=O)n1O	–	> 10 µM	–	–	–	–	> 10 µM	–	0.48 µM	–	–	–	–	–	–	–	–
CC(=O)Nc1nnc(S(N)(=O)=O)s1 [ACETAZOLAMIDE]	96.8%	–	101%	85.7%	93.2%	111%	–	84.1%	–	107%	108%	102%	97.6%	101%	95.8%	–	–
O=C1C=CCN1c1cc2c(=O)n(O)c(=O)[nH]c2cc1Cl	48.5%	> 10 µM	56.2%	88.9%	68.3%	45.7%	> 10 µM	65.2%	0.0083 µM	20.6%	50.6%	60.1%	36.4%	106%	57.3%	–	–
O=c1[nH]c2cc(Cl)c([N+](=O)[O-])cc2c(=O)n1O	58.2%	> 10 µM	72.5%	70.8%	70.3%	55.9%	> 10 µM	63.5%	–	41.6%	45.7%	64.6%	36.8%	77.6%	61.2%	–	–
O=C(O)c1ccccc1C(=O)Nc1cc2c(=O)n(O)c(=O)[nH]c2cc1Cl	–	> 10 µM	–	–	–	–	> 10 µM	–	0.0081 µM	–	–	–	–	–	–	–	–
O=c1[nH]c2cc(Cl)c(-n3ccnc3)cc2c(=O)n1O	–	> 10 µM	–	–	–	–	> 10 µM	–	0.0749 µM	–	–	–	–	–	–	–	–
O=C(NCc1ccccc1)Nc1ccc2[nH]c(=O)n(O)c(=O)c2c1	57.4%	> 10 µM	56.9%	78.2%	61.3%	40.2%	> 10 µM	59.9%	0.0267 µM	33.4%	50.6%	46%	32.4%	85.6%	51.7%	Active	Toxic
O=C(O)c1ccc(C(=O)Nc2cc3c(=O)n(O)c(=O)[nH]c3cc2Cl)cc1	–	> 10 µM	–	–	–	–	> 10 µM	–	0.0079 µM	–	–	–	–	–	–	–	–
O=c1[nH]c2cc(C(F)(F)F)c([N+](=O)[O-])cc2c(=O)n1O	53.9%	> 10 µM	57.7%	50.2%	49.7%	38.2%	> 10 µM	40.3%	0.0097 µM	38.6%	45.2%	46.8%	41.5%	45.1%	45.3%	–	–
O=c1[nH]c2cc(Cl)c(Cl)cc2c(=O)n1O	93.4%	> 10 µM	91%	14.8%	20.6%	78.1%	> 10 µM	24.5%	0.0082 µM	93.3%	106%	76%	107%	9.44%	73.5%	–	–
O=c1[nH]c2cc(C(F)(F)F)c(-n3cnnc3)cc2c(=O)n1O	–	> 10 µM	–	–	–	–	> 10 µM	–	–	–	–	–	–	–	–	–	–
O=C(O)COn1c(=O)[nH]c2cc(Cl)c([N+](=O)[O-])cc2c1=O	–	> 10 µM	–	–	–	–	> 10 µM	–	0.018 µM	–	–	–	–	–	–	–	–
